# According to article PMC4331064 (Investigational new drugs, 2010):
# Experiments:
# [1] = system: patients with advanced cancer; assay: Phase I dose-escalation safety and tolerability; format: in vivo, human
# Method in brief: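 Single-center oral once-daily escalation. Part A used 3+3 cohorts starting at 1/12th of the allometrically scaled rat LOAEL. Part B used single-patient cohorts, expanded to 3+3 after ≥Grade 2 drug-related toxicity in cycle 1. AEs were graded by NCI CTCAE v3. DLT was a treatment-related Grade ≥3 nonhematologic or Grade ≥4 hematologic cycle-1 AE. MTD was the next lower dose after ≥2 DLTs in a cohort.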
# [2] = Phase I plasma pharmacokinetics of ENMD-1198 in cancer patients
# [3] = single oral dose 425 mg/m^2/day, n=5
compound,measurement,setting,value
"COc1cc2c(cc1C(N)=O)CC[C@@H]1[C@@H]2CC[C@]2(C)C=CC[C@@H]12 [ENMD-1198, 2-methoxyestra-1,3,5(10)16-tetraene-3-carboxamide]",Drug-related Grade 3/4 toxicities,[1]; 5–425 mg/m^2/d dose range,No drug-related Grade 3/4 toxicities
same,Recommended phase II dose (RP2D),[1]; oral once daily,425 mg/m^2/d
same,Maximum tolerated dose (MTD),"[1]; oral once daily, cancer patients",425 mg/m^2/day
same,Life-threatening AEs or treatment-related deaths,[1]; whole study,No life-threatening AEs or treatment-related deaths
same,Accumulation after multiple doses,"[2]; human, in vivo",3 fold
same,Dose proportionality of plasma exposures,"[2]; human, in vivo",increased proportionally with dose
same,Mean terminal half-life,"[2]; human, in vivo",15 h
same,Tmax,"[2]; human, in vivo, po",1 to 2 h
same,AUC0–24hr,"[2]; human, in vivo, po, 5 mg/m2",312.35 ± 175.38 ng·h/mL
same,Cmax,"[2]; human, in vivo, po, 5 mg/m2",68.75 ± 48.50 ng/mL
same,Half-life,"[2]; human, in vivo, po, 5 mg/m2",12.16 ± 4.22 h
same,Tmax,"[2]; human, in vivo, po, 5 mg/m2",1.25 ± 0.50 h
same,AUC0–24hr,"[2]; human, in vivo, po, 10 mg/m2",1073.83 ± 156.28 ng·h/mL
same,Cmax,"[2]; human, in vivo, po, 10 mg/m2",141.20 ± 28.47 ng/mL
same,Half-life,"[2]; human, in vivo, po, 10 mg/m2",10.57 ± 4.42 h
same,Tmax,"[2]; human, in vivo, po, 10 mg/m2",1.67 ± 0.58 h
same,AUC0–24hr,"[2]; human, in vivo, po, 20 mg/m2",2138.07 ± 384.60 ng·h/mL
same,Cmax,"[2]; human, in vivo, po, 20 mg/m2",418.66 ± 72.53 ng/mL
same,Half-life,"[2]; human, in vivo, po, 20 mg/m2",11.03 ± 1.85 h
same,Tmax,"[2]; human, in vivo, po, 20 mg/m2",1.33 ± 0.58 h
same,AUC0–24hr,"[2]; human, in vivo, po, 30 mg/m2",3914.43 ± 1336.73 ng·h/mL
same,Cmax,"[2]; human, in vivo, po, 30 mg/m2",677.80 ± 125.78 ng/mL
same,Half-life,"[2]; human, in vivo, po, 30 mg/m2",19.45 ± 7.66 h
same,Tmax,"[2]; human, in vivo, po, 30 mg/m2",1.00 ± 0.00 h
same,AUC0–24hr,"[2]; human, in vivo, po, 40 mg/m2",3616.23 ± 1880.32 ng·h/mL
same,Cmax,"[2]; human, in vivo, po, 40 mg/m2",675.83 ± 280.76 ng/mL
same,Half-life,"[2]; human, in vivo, po, 40 mg/m2",8.98 ± 4.22 h
same,Tmax,"[2]; human, in vivo, po, 40 mg/m2",1.33 ± 0.58 h
same,AUC0–24hr,"[2]; human, in vivo, po, 60 mg/m2",4901.00 ng·h/mL
same,Cmax,"[2]; human, in vivo, po, 60 mg/m2",1032.20 ng/mL
same,Half-life,"[2]; human, in vivo, po, 60 mg/m2",11.82 h
same,Tmax,"[2]; human, in vivo, po, 60 mg/m2",1.00 h
same,AUC0–24hr,"[2]; human, in vivo, po, 120 mg/m2",10387.00 ng·h/mL
same,Cmax,"[2]; human, in vivo, po, 120 mg/m2",1823.10 ng/mL
same,Half-life,"[2]; human, in vivo, po, 120 mg/m2",10.66 h
same,Tmax,"[2]; human, in vivo, po, 120 mg/m2",1.00 h
same,AUC0–24hr,"[2]; human, in vivo, po, 180 mg/m2",14789.00 ng·h/mL
same,Cmax,"[2]; human, in vivo, po, 180 mg/m2",2904.10 ng/mL
same,Half-life,"[2]; human, in vivo, po, 180 mg/m2",29.80 h
same,Tmax,"[2]; human, in vivo, po, 180 mg/m2",1.00 h
same,AUC0–24hr,"[2]; human, in vivo, po, 240 mg/m2",16277.00 ng·h/mL
same,Cmax,"[2]; human, in vivo, po, 240 mg/m2",2559.90 ng/mL
same,Half-life,"[2]; human, in vivo, po, 240 mg/m2",16.15 h
same,Tmax,"[2]; human, in vivo, po, 240 mg/m2",1.00 h
same,AUC0–24hr,"[2]; human, in vivo, po, 320 mg/m2",42184.00 ng·h/mL
same,Cmax,"[2]; human, in vivo, po, 320 mg/m2",3851.00 ng/mL
same,Half-life,"[2]; human, in vivo, po, 320 mg/m2",9.70 h
same,Tmax,"[2]; human, in vivo, po, 320 mg/m2",2.00 h
same,AUC0–24hr,"[2]; human, in vivo, po, 550 mg/m2",45223.33 ± 18198.49 ng·h/mL
same,Cmax,"[2]; human, in vivo, po, 550 mg/m2",4319.67 ± 2006.78 ng/mL
same,Half-life,"[2]; human, in vivo, po, 550 mg/m2",17.93 ± 4.11 h
same,Tmax,"[2]; human, in vivo, po, 550 mg/m2",1.67 ± 0.58 h
same,AUC0–24hr,[2]; [3],24816.06 ± 14612.08 ng·h/mL
same,Cmax,[2]; [3],2420.94 ± 1098.82 ng/mL
same,Half-life,[2]; [3],18.40 ± 13.04 h
same,Tmax,[2]; [3],6.20 ± 9.96 h
